Measured values as given in ChEMBL document CHEMBL4673224, “Synthesis of 7-benzylguanosine cap-analogue conjugates for eIF4E targeted degradation” (Eur J Med Chem, 2019).
Calls of active or inactive are those of the source. The rule behind the calls is not given here.

Tests used:
[1] = molecular target: Eukaryotic translation initiation factor 4E (Homo sapiens) (UniProt P06730); experiment: Inhibition of eIF4E binding to m7GDP in immobilized resin with HEK293 lysate at 500 uM by western blot analysis based competitive binding assay; format: subcellular; settings: time 12.0 hrs
Chain of Eukaryotic translation initiation factor 4E (Homo sapiens) (P06730 whole entry): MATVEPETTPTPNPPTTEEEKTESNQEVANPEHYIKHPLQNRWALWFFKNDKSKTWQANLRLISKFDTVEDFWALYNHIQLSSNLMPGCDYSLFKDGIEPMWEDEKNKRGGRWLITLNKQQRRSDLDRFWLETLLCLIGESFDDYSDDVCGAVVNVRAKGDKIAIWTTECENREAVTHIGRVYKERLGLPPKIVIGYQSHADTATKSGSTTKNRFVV
In short: (§1)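 350 μg protein bound to m7GDP agarose for 2 h at 4 °C, washed, then exposed to compound in Buffer A overnight. Bound protein eluted in LDS buffer and probed with anti-eIF4E antibody. m7GDP is the positive control and DMSO the negative control.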

[2] = molecular target: T1, Protein cereblon/Eukaryotic translation initiation factor 4E (Homo sapiens) (UniProt P06730+Q96SW2); experiment: Protac activity at E3-liagse/eIF4E in human MDA-MB-231 cells assessed as reduction in eIF4E protein level at 25 to 200 uM after 24 to 72 hrs; format: cell-based; settings: dose 25-200 µM, time 24-72 hrs
T1 sequence (P06730 whole entry, looked up): as the sequence (P06730 whole entry) above
T1 sequence (Q96SW2 whole entry, looked up): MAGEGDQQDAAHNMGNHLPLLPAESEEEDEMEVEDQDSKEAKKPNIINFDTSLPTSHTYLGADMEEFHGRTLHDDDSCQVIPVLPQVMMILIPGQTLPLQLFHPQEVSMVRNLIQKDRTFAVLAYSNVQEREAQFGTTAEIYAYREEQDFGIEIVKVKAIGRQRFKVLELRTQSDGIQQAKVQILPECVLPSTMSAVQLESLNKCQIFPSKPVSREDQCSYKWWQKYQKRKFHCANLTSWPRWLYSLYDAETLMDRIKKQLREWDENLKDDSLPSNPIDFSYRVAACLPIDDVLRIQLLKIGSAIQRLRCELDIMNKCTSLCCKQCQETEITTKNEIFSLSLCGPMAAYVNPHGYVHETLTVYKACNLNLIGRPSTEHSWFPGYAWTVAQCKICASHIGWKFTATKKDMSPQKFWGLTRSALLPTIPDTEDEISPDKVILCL
In short: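 MDA-MB-231 cells are grown in RPMI-1640 with 10% FBS and 1 mM glutamine at 37 °C under 5% CO2. Cells are exposed to compound at 25–200 μM for 24–72 h, and eIF4E protein level is then assessed.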

[3] = molecular target: Eukaryotic translation initiation factor 4E (Homo sapiens) (UniProt P06730); experiment: Inhibition of eIF4E binding to m7GMP in immobilized resin with HEK293 lysate at 500 uM by western blot analysis based competitive binding assay; format: subcellular
In short: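 Cap pull-down is carried out on m7GMP agarose. HEK293 lysate is freeze-thawed thrice and cleared at 20,000 × g, and 350 μg protein is loaded for 2 h at 4 °C. After washes, the resin is incubated overnight with 500 μM compound in Buffer A (50 mM HEPES-KOH pH 7.5, 150 mM KCl). eIF4E remaining on the resin is read by anti-eIF4E western blot. m7GMP is the positive control and DMSO the negative control.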

[4] = molecular target: T1, Protein cereblon/Eukaryotic translation initiation factor 4E (Homo sapiens); experiment: Protac activity at E3-ligase/eIF4E in human K562 cells assessed as intracellular eIF4E degradation by Western blot analysis; format: cell-based
[5] = molecular target: Eukaryotic translation initiation factor 4E (Homo sapiens) (UniProt P06730); experiment: Inhibition of eIF4E binding to m7GDP in immobilized resin with HEK293 lysate by western blot analysis based competitive binding assay; format: subcellular; settings: dose 50-500 µM; in short: as §1

SMILES	inhibition [1]	Activity [2]	inhibition [3]	Activity [4]	inhibition [5]
Nc1nc2c(c(=O)[nH]1)[n+](Cc1ccc(F)cc1)cn2[C@@H]1O[C@H](COP(=O)(O)OP(=O)(O)NCCOCCOCCOCCOCCOCCOCCOCCC(=O)Nc2cccc3c2CN(C2CCC(=O)NC2=O)C3=O)[C@@H](O)[C@H]1O (stereo partly drawn)	Active	inactive			
Nc1nc2c(c(=O)[nH]1)[n+](Cc1ccccc1)cn2[C@@H]1O[C@H](COS(=O)(=O)NC(=O)CCC(=O)NCCCCCC(=O)Nc2cccc3c2CN(C2CCC(=O)NC2=O)C3=O)[C@@H](O)[C@H]1O (stereo partly drawn)			inactive		
Cc1ncsc1-c1ccc(CNC(=O)C2C[C@H](O)CN2C(=O)[C@@H](NC(=O)CCCCCNP(=O)(O)OP(=O)(O)OC[C@H]2O[C@@H](n3cnc4c(=O)[nH]c(N)nc43)[C@H](O)[C@@H]2O)C(C)(C)C)cc1 (stereo partly drawn)	inactive			inactive	
Nc1nc2c(c(=O)[nH]1)[n+](Cc1ccc(F)cc1)cn2[C@@H]1O[C@H](COP(=O)(O)OP(=O)(O)NCCOCCOCCOCCC(=O)Nc2cccc3c2CN(C2CCC(=O)NC2=O)C3=O)[C@@H](O)[C@H]1O (stereo partly drawn)	Active	inactive		inactive	
Nc1nc2c(c(=O)[nH]1)[n+](Cc1ccccc1)cn2[C@@H]1O[C@H](COP(=O)(O)OP(=O)(O)NCCOCCOCCOCCOCCOCCOCCOCCC(=O)Nc2cccc3c2CN(C2CCC(=O)NC2=O)C3=O)[C@@H](O)[C@H]1O (stereo partly drawn)	Active	inactive			
Nc1nc2c(c(=O)[nH]1)[n+](Cc1ccc(F)cc1)cn2[C@@H]1O[C@H](COS(=O)(=O)NC(=O)CCC(=O)NCCCCCC(=O)Nc2cccc3c2CN(C2CCC(=O)NC2=O)C3=O)[C@@H](O)[C@H]1O (stereo partly drawn)			inactive		
Nc1nc2c(ncn2[C@@H]2O[C@H](COP(=O)(O)OP(=O)(O)NCCOCCOCCOCCOCCOCCOCCOCCC(=O)Nc3cccc4c3CN(C3CCC(=O)NC3=O)C4=O)[C@@H](O)[C@H]2O)c(=O)[nH]1 (stereo partly drawn)	inactive				
Nc1nc2c(c(=O)[nH]1)[n+](Cc1ccc(F)cc1)cn2[C@@H]1O[C@H](COP(=O)(O)NCCCCCC(=O)Nc2cccc3c2CN(C2CCC(=O)NC2=O)C3=O)[C@@H](O)[C@H]1O (stereo partly drawn)			inactive		
Nc1nc2c(c(=O)[nH]1)[n+](Cc1ccc(F)cc1)cn2[C@@H]1O[C@H](COP(=O)(O)OP(=O)(O)NCCCCCC(=O)Nc2cccc3c2CN(C2CCC(=O)NC2=O)C3=O)[C@@H](O)[C@H]1O (stereo partly drawn)	Active	inactive			
Nc1nc2c(ncn2[C@@H]2O[C@H](COP(=O)(O)OP(=O)(O)NCCOCCOCCOCCC(=O)Nc3cccc4c3CN(C3CCC(=O)NC3=O)C4=O)[C@@H](O)[C@H]2O)c(=O)[nH]1 (stereo partly drawn)	inactive			inactive	
Cc1ncsc1-c1ccc(CNC(=O)C2C[C@H](O)CN2C(=O)[C@@H](NC(=O)CCCCCNP(=O)(O)OP(=O)(O)OC[C@H]2O[C@@H](n3c[n+](Cc4ccccc4)c4c(=O)[nH]c(N)nc43)[C@H](O)[C@@H]2O)C(C)(C)C)cc1 (stereo partly drawn)	Active	inactive		inactive	
Nc1nc2c(c(=O)[nH]1)[n+](Cc1ccccc1)cn2[C@@H]1O[C@H](COP(=O)(O)OP(=O)(O)NCCOCCOCCOCCC(=O)Nc2cccc3c2CN(C2CCC(=O)NC2=O)C3=O)[C@@H](O)[C@H]1O (stereo partly drawn)	Active	inactive		inactive	
Nc1nc2c(c(=O)[nH]1)[n+](Cc1ccccc1)cn2[C@@H]1O[C@H](COP(=O)(O)NCCCCCC(=O)Nc2cccc3c2CN(C2CCC(=O)NC2=O)C3=O)[C@@H](O)[C@H]1O (stereo partly drawn)			inactive		
Nc1nc2c(c(=O)[nH]1)[n+](Cc1ccccc1)cn2[C@@H]1O[C@H](COP(=O)(O)OP(=O)(O)NCCCCCC(=O)Nc2cccc3c2CN(C2CCC(=O)NC2=O)C3=O)[C@@H](O)[C@H]1O (stereo partly drawn)	Active	inactive			Dose-dependent effect
Nc1nc2c(ncn2[C@@H]2O[C@H](COS(=O)(=O)NC(=O)CCC(=O)NCCCCCC(=O)Nc3cccc4c3CN(C3CCC(=O)NC3=O)C4=O)[C@@H](O)[C@H]2O)c(=O)[nH]1 (stereo partly drawn)			inactive		
Nc1nc2c(ncn2[C@@H]2O[C@H](COP(=O)(O)OP(=O)(O)NCCCCCC(=O)Nc3cccc4c3CN(C3CCC(=O)NC3=O)C4=O)[C@@H](O)[C@H]2O)c(=O)[nH]1 (stereo partly drawn)	inactive				
Cc1ncsc1-c1ccc(CNC(=O)C2C[C@H](O)CN2C(=O)[C@@H](NC(=O)CCCCCNP(=O)(O)OP(=O)(O)OC[C@H]2O[C@@H](n3c[n+](Cc4ccc(F)cc4)c4c(=O)[nH]c(N)nc43)[C@H](O)[C@@H]2O)C(C)(C)C)cc1 (stereo partly drawn)	Active	inactive		inactive	
Nc1nc2c(ncn2[C@@H]2O[C@H](COP(=O)(O)NCCCCCC(=O)Nc3cccc4c3CN(C3CCC(=O)NC3=O)C4=O)[C@@H](O)[C@H]2O)c(=O)[nH]1 (stereo partly drawn)			inactive		
